Assay results taken from ChEMBL document CHEMBL1147131, “Investigation of the lactam side chain length necessary for optimal indenoisoquinoline topoisomerase I inhibition and cytotoxicity in human cancer cell cultures” (J Med Chem, 2007).
Calls of active or inactive are those of the source. The calls are words filed in the database; no cut-off is given here.

How the values were obtained:
[1] = Cytotoxicity against human […] cells; format: cell-based
[2] = Cytotoxicity against human DU145 cells; format: cell-based; conditions: DU-145 cells
[3] = Cytotoxicity against human HOP62 cells; format: cell-based; conditions: HOP-62 cells
[4] = Cytotoxicity against human OVCAR-3 cells; format: cell-based
SF-268 = assay: Cytotoxicity against human SF268 cells; format: functional
[5] = Cytotoxicity against human HCT116 cells; format: cell-based; conditions: HCT-116 cells
[6] = Cytotoxicity against human UACC62 cells; format: cell-based; conditions: UACC-62 cells
[7] = Cytotoxicity against human SN12C cells; format: cell-based
[8] = biological target: T1, DNA topoisomerase 1 (Homo sapiens) (UniProt P11387); assay: Inhibition of human recombinant topoisomerase 1-mediated DNA cleavage after 30 mins
T1 sequence (whole entry): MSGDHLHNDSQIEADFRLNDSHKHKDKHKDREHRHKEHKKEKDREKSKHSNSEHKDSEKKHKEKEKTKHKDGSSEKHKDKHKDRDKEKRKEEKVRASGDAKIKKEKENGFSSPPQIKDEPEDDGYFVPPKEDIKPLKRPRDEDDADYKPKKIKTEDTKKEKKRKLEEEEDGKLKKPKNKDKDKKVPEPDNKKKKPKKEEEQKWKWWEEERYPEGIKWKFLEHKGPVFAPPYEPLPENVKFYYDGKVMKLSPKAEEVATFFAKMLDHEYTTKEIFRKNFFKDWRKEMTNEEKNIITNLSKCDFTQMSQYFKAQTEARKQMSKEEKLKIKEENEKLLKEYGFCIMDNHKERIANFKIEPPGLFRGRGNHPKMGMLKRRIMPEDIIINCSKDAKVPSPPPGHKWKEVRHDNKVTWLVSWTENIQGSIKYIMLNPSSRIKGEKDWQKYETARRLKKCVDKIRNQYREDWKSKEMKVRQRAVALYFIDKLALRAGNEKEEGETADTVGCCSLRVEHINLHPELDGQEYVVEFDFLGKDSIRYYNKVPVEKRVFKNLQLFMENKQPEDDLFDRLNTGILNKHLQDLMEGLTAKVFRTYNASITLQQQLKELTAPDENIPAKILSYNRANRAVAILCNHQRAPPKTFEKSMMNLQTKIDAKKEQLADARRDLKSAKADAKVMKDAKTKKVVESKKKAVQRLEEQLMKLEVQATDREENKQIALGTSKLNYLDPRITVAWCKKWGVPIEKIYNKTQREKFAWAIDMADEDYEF
Procedure, shortened: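 Human recombinant Top1 purified from baculovirus. Substrate: 161 bp PvuII/HindIII fragment of pBluescript SK(−), 3′-end labeled at the HindIII site by Klenow fill-in with [α-32P]-dGTP. About 50,000 dpm per reaction, incubated with Top1 plus drug for 30 min at 22 °C. Stopped with SDS (0.5% final). Run on denaturing 16% polyacrylamide/7 M urea gels and phosphorimaged. Cleavage scored semi-quantitatively (+ scale) against the parent indenoisoquinoline.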

SMILES	GI50 [1]	GI50 [2]	GI50 [3]	GI50 [4]	GI50 (SF-268)	GI50 [5]	GI50 [6]	GI50 [7]	Activity [8]
NCCCn1c2c(c3ccccc3c1=O)C(=O)c1ccccc1-2	0.78 µM	0.22 µM	0.2 µM	1.38 µM	0.25 µM	0.18 µM	0.26 µM	0.16 µM	–
COc1cc2c3c(n(CCCNCCNCCN)c(=O)c2cc1OC)-c1cc2c(cc1C3=O)OCO2	2.7 µM	1.2 µM	2.8 µM	1.7 µM	–	0.9 µM	2.6 µM	2.5 µM	–
COc1cc2c3c(n(CCCNCCNCCCN)c(=O)c2cc1OC)-c1cc2c(cc1C3=O)OCO2	3.4 µM	4.6 µM	2.9 µM	8.1 µM	–	1.3 µM	1.9 µM	1.7 µM	–
NCCCCn1c2c(c3ccccc3c1=O)C(=O)c1ccccc1-2	0.84 µM	0.01 µM	0.08 µM	0.52 µM	0.1 µM	0.1 µM	0.05 µM	0.04 µM	–
CC(C)(C)OC(=O)NCCCCCCCCn1c2c(c3ccccc3c1=O)C(=O)c1ccccc1-2	> 50.1 µM	> 50.1 µM	10.7 µM	–	8.71 µM	25.7 µM	15.5 µM	> 50.1 µM	inactive
NCCCCCn1c2c(c3ccccc3c1=O)C(=O)c1ccccc1-2	1.35 µM	0.347 µM	0.288 µM	0.708 µM	0.871 µM	0.2 µM	1.35 µM	0.398 µM	inactive
COc1cc2c3c(n(CCCNCCCNCCN)c(=O)c2cc1OC)-c1cc2c(cc1C3=O)OCO2	38 µM	52 µM	–	20 µM	–	23 µM	37 µM	20 µM	–
CC[C@@]1(O)C(=O)OCc2c1cc1n(c2=O)Cc2cc3ccccc3nc2-1 [CAMPTOTHECIN]	0.04 µM	–	–	–	0.01 µM	–	–	–	–
NCCCCCCCn1c2c(c3ccccc3c1=O)C(=O)c1ccccc1-2	2.24 µM	0.832 µM	1.2 µM	1.7 µM	1.78 µM	1.26 µM	2 µM	1.66 µM	inactive
NCCCCCCCCCCn1c2c(c3ccccc3c1=O)C(=O)c1ccccc1-2	11.7 µM	3.47 µM	4.79 µM	10.7 µM	1.82 µM	2.75 µM	13.8 µM	3.31 µM	inactive
O=C1c2ccccc2-c2c1c1ccccc1c(=O)n2CCc1cccnc1	4.57 µM	81.3 µM	28.8 µM	> 100 µM	27.5 µM	–	89.1 µM	> 100 µM	inactive
O=C1c2ccccc2-c2c1c1ccccc1c(=O)n2Cc1ccccn1	3.09 µM	13.5 µM	11.2 µM	13.8 µM	12.3 µM	–	10.7 µM	28.2 µM	inactive
Nn1c2c(c3ccccc3c1=O)C(=O)c1ccccc1-2	> 50.1 µM	> 50.1 µM	24.5 µM	> 50.1 µM	28.2 µM	> 50.1 µM	> 50.1 µM	> 50.1 µM	inactive
NCCn1c2c(c3ccccc3c1=O)C(=O)c1ccccc1-2	0.92 µM	0.76 µM	0.62 µM	0.71 µM	0.21 µM	0.27 µM	0.92 µM	0.49 µM	–
NCCCCCCCCCn1c2c(c3ccccc3c1=O)C(=O)c1ccccc1-2	9.55 µM	6.03 µM	6.76 µM	9.55 µM	9.77 µM	6.46 µM	9.33 µM	8.51 µM	inactive
NCCCCCCCCCCCCn1c2c(c3ccccc3c1=O)C(=O)c1ccccc1-2	19.5 µM	19.1 µM	17 µM	17.8 µM	18.2 µM	–	14.8 µM	13.5 µM	–
CC(C)(C)OC(=O)NCCCCCCCCCn1c2c(c3ccccc3c1=O)C(=O)c1ccccc1-2	> 100 µM	> 100 µM	24.5 µM	28.8 µM	17.8 µM	–	17.4 µM	77.6 µM	–
CC(C)(C)OC(=O)NCCCCCCCn1c2c(c3ccccc3c1=O)C(=O)c1ccccc1-2	81.3 µM	31.6 µM	–	33.9 µM	20.9 µM	17.4 µM	20 µM	74.1 µM	inactive
CC(C)(C)OC(=O)NCCCCCCCCCCCn1c2c(c3ccccc3c1=O)C(=O)c1ccccc1-2	> 100 µM	91.2 µM	20.9 µM	70.8 µM	29.5 µM	35.5 µM	24 µM	> 100 µM	–
NCCCCCCn1c2c(c3ccccc3c1=O)C(=O)c1ccccc1-2	2.04 µM	0.603 µM	1.29 µM	2 µM	1.23 µM	0.912 µM	1.62 µM	1.32 µM	–
COc1cc2c3c(n(C)c(=O)c2cc1OC)-c1cc2c(cc1C3=O)OCO2	96 µM	–	–	–	–	–	–	–	–
O=C1c2ccccc2-c2c1c1ccccc1c(=O)n2CCc1ccccn1	5.13 µM	74.1 µM	21.4 µM	> 100 µM	17.4 µM	–	27.5 µM	77.6 µM	inactive
CC(C)(C)OC(=O)NCCCCCCCCCCCCn1c2c(c3ccccc3c1=O)C(=O)c1ccccc1-2	> 100 µM	91.2 µM	32.4 µM	> 100 µM	20.4 µM	> 100 µM	27.5 µM	> 100 µM	–
NCCCCCCCCn1c2c(c3ccccc3c1=O)C(=O)c1ccccc1-2	5.62 µM	3.39 µM	2.14 µM	3.47 µM	2.82 µM	1.66 µM	3.8 µM	3.47 µM	–
COc1cc2c3c(n(CCCNCCCNCCCN)c(=O)c2cc1OC)-c1cc2c(cc1C3=O)OCO2	68 µM	> 100 µM	–	0.88 µM	–	43 µM	44 µM	33 µM	–
O=C1c2ccccc2-c2c1c1ccccc1c(=O)n2Cc1cccnc1	42.7 µM	13.8 µM	7.59 µM	13.8 µM	6.76 µM	–	8.71 µM	13.8 µM	–
NCCCCCCCCCCCn1c2c(c3ccccc3c1=O)C(=O)c1ccccc1-2	11 µM	4.57 µM	2.19 µM	2.09 µM	2.04 µM	1.91 µM	1.7 µM	2 µM	–
CC(C)(C)OC(=O)NCCCCCCCCCCn1c2c(c3ccccc3c1=O)C(=O)c1ccccc1-2	> 100 µM	97.7 µM	28.8 µM	> 100 µM	42.7 µM	60.3 µM	43.6 µM	> 100 µM	inactive
